Active and inactive are the calls of the source. The rule behind the calls is not given here.
Experiments:
[1] = molecular target: T1, SWI/SNF-related matrix-associated actin-dependent regulator of chromatin subfamily A member 2 (Homo sapiens, UniProt P51531); assay: Binding affinity to human SMARC2A expressed in BL21 (DE3)-R3-BirA cells assessed as change in melting temperature at 10 uM by sypro-orange dye-based differential scanning fluorimetric analysis; format: cell-based
In short: (§1)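 Thermal shift (DSF) screen of bromodomain proteins with compound at 10 μM; binding read as change in melting temperature (Tm shift).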

[2] = molecular target: T1, SWI/SNF-related matrix-associated actin-dependent regulator of chromatin subfamily A member 2; assay: Binding affinity to human SMARC2B expressed in BL21 (DE3)-R3-BirA cells assessed as change in melting temperature at 10 uM by sypro-orange dye-based differential scanning fluorimetric analysis; format: cell-based; in short: as §1
[3] = molecular target: T2, Protein polybromo-1 (Homo sapiens, UniProt Q86U86); assay: Binding affinity to human PB1 isoform 5 expressed in BL21 (DE3)-R3-BirA cells assessed as change in melting temperature at 10 uM by sypro-orange dye-based differential scanning fluorimetric analysis; format: cell-based; in short: as §1
[4] = molecular target: T2, Protein polybromo-1; assay: Binding affinity to human PB1 isoform 3 expressed in BL21 (DE3)-R3-BirA cells assessed as change in melting temperature at 10 uM by sypro-orange dye-based differential scanning fluorimetric analysis; format: cell-based; in short: as §1
[5] = molecular target: T3, SWI/SNF-related matrix-associated actin-dependent regulator of chromatin subfamily A member 4 (Homo sapiens, UniProt P51532); assay: Binding affinity to human SMARCA4 expressed in BL21 (DE3)-R3-BirA cells assessed as change in melting temperature at 10 uM by sypro-orange dye-based differential scanning fluorimetric analysis; format: cell-based; in short: as §1
[6] = molecular target: T2, Protein polybromo-1; assay: Binding affinity to human PB1 isoform 4 expressed in BL21 (DE3)-R3-BirA cells assessed as change in melting temperature at 10 uM by sypro-orange dye-based differential scanning fluorimetric analysis; format: cell-based; in short: as §1
[7] = molecular target: T2, Protein polybromo-1; assay: Binding affinity to human PB1 isoform 2 expressed in BL21 (DE3)-R3-BirA cells assessed as change in melting temperature at 10 uM by sypro-orange dye-based differential scanning fluorimetric analysis; format: cell-based; in short: as §1
[8] = molecular target: T2, Protein polybromo-1; assay: Binding affinity to human PB1 isoform 2 expressed in BL21 (DE3)-R3-BirA cells by isothermal titration Calorimetry
In short: (§2)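 Absolute binding affinity measured by isothermal titration calorimetry on the bromodomain protein.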

[9] = molecular target: T3, SWI/SNF-related matrix-associated actin-dependent regulator of chromatin subfamily A member 4; assay: Binding affinity to human SMARCA4 expressed in BL21 (DE3)-R3-BirA cells by isothermal titration calorimetry
[10] = molecular target: T2, Protein polybromo-1; assay: Binding affinity to human PB1 isoform 5 expressed in BL21 (DE3)-R3-BirA cells by isothermal titration calorimetry; in short: as §2
[11] = Half life in PBS at pH 7.4 at 20 degC; format: ADME; conditions: buffer
[12] = system: C2C12; assay: Inhibition of differentiation in mouse C2C12 cells assessed as shortening of myotubes with lower nuclei at 500 nM to 50 uM by HRP-peroxidase-based immunocytochemistry relative to control; format: functional, cell-based
In short: (§3)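 C2C12 myoblasts grown with compound through differentiation, normally seen within 48 hours. Scored by cell fusion into myotubes (myotube length, nuclei per myotube) and MyHC expression relative to controls; myogenin monitored as an early marker.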

[13] = system: 786-0; assay: Antiproliferative activity against human 786-0 cells at 0.1 to 10 uM incubated for 24 to 72 hrs by MTT assay; format: functional, cell-based
In short: (§4)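 Clear cell renal carcinoma lines (786-O with wild-type PB1 expression; Rcc4 with PB1 downregulation) treated with compound; proliferation read-out.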

[14] = system: C2C12; assay: Cytotoxicity against mouse C2C12 cells assessed as cell viability up to 50 uM after 72 hrs by MTT assay; format: cell-based; conditions: c2c12, 72 h
[15] = molecular target: T2, Protein polybromo-1; assay: Inhibition of chromatin binding to full length GFP-tagged PB1 expressed in human U2OS cells assessed as acceleration of FRAP half-recovery time at 1 uM incubated for 1 hr in presence of SAHA by FRAP assay; format: cell-based
In short: (§5)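 U2OS cells transfected with full-length GFP-PB1 and treated with SAHA to induce hyperacetylation. Mutant controls were PB1 N263A (second bromodomain) and N707F (fifth bromodomain). Read-out is FRAP half-recovery time (t½) from individual recovery curves, at least 20 cells per group, reported as mean ± SEM. Compared against WT with 2.5 μM SAHA.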

[16] = system: C3H 10T1/2; assay: Inhibition of differentiation of mouse C3H10T1/2 cells to adipocytes assessed as lipid accumulation at 5 uM by oil red O staining-based assay; format: functional, cell-based
In short: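 C3H10T1/2 mesenchymal cells induced to differentiate to adipocytes with an adipogenic cocktail in the presence of compound; lipid droplet accumulation visualised by Oil Red O staining.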

[17] = system: RCC4; assay: Antiproliferative activity against human RCC4 cells at 0.1 to 10 uM incubated for 24 to 72 hrs by MTT assay; format: functional, cell-based; in short: as §4
[18] = system: C2C12; assay: Inhibition of differentiation in mouse C2C12 cells assessed as suppression of MyHC expression at 5 uM by HRP-peroxidase-based immunocytochemistry; format: functional, cell-based; in short: as §3
[19] = molecular target: T2, Protein polybromo-1; assay: Inhibition of chromatin binding to full length GFP-tagged PB1 expressed in human U2OS cells assessed as acceleration of FRAP half-recovery time at 100 nM incubated for 1 hr in presence of SAHA by FRAP assay; format: cell-based; in short: as §5
[20] = Cytotoxicity against mouse C3H10T1/2 cells assessed as cell death at 100 uM after 72 hrs by MTT assay; format: cell-based; conditions: c3h 10t1/2, 72 h
[21] = Cytotoxicity against mouse C3H10T1/2 cells assessed as cell viability up to 50 uM after 72 hrs by MTT assay; format: cell-based; conditions: c3h 10t1/2, 72 h
[22] = system: C2C12; assay: Cytotoxicity against mouse C2C12 cells assessed as cell death at 100 uM after 72 hrs by MTT assay; format: cell-based; conditions: c2c12, 72 h
[23] = molecular target: T1, SWI/SNF-related matrix-associated actin-dependent regulator of chromatin subfamily A member 2; assay: Binding affinity to human SMARCA2 expressed in BL21 (DE3)-R3-BirA cells by isothermal titration calorimetry
[24] = molecular target: T1, SWI/SNF-related matrix-associated actin-dependent regulator of chromatin subfamily A member 2; assay: Inhibition of chromatin binding to full length GFP-tagged wild type SMARCA2 expressed in human U2OS cells assessed as acceleration of FRAP half-recovery time incubated for 1 hr in presence of SAHA by FRAP assay; format: cell-based
In short: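 U2OS cells transfected with GFP-SMARCA2 (WT) and treated with SAHA to induce hyperacetylation, with compound given at several doses. The mutant control was GFP-SMARCA2 N1464F (acetyl-lysine-recognising asparagine).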

[25] = system: C2C12; assay: Inhibition of differentiation in mouse C2C12 cells assessed as suppression of MyHC expression at 1 uM by HRP-peroxidase-based immunocytochemistry; format: functional, cell-based
In short: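 C2C12 myoblasts grown with compound through differentiation, normally complete within 48 hours. Fusion into myotubes was scored, along with expression of the early marker myogenin and of myosin heavy chain (MyHC) in myotubes.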

[26] = Drug recovery in cell media after 1 week at 37 degC by HPLC analysis; format: physicochemical; conditions: read-out: Drug recovery
[27] = system: C3H 10T1/2; assay: Inhibition of differentiation of mouse C3H10T1/2 cells to adipocytes assessed as lipid accumulation at 1 uM by oil red O staining-based assay; format: functional, cell-based
In short: (§6)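 C3H10T1/2 mesenchymal cells induced toward adipocytes with an adipogenic cocktail in presence of compound. Lipid droplet accumulation visualized by Oil Red O staining.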

[28] = system: C3H 10T1/2; assay: Inhibition of differentiation of mouse C3H10T1/2 cells to adipocytes assessed as lipid accumulation at 20 uM by oil red O staining-based assay; format: functional, cell-based; in short: as §6

T2 sequence (Q86U86 whole entry, canonical isoform): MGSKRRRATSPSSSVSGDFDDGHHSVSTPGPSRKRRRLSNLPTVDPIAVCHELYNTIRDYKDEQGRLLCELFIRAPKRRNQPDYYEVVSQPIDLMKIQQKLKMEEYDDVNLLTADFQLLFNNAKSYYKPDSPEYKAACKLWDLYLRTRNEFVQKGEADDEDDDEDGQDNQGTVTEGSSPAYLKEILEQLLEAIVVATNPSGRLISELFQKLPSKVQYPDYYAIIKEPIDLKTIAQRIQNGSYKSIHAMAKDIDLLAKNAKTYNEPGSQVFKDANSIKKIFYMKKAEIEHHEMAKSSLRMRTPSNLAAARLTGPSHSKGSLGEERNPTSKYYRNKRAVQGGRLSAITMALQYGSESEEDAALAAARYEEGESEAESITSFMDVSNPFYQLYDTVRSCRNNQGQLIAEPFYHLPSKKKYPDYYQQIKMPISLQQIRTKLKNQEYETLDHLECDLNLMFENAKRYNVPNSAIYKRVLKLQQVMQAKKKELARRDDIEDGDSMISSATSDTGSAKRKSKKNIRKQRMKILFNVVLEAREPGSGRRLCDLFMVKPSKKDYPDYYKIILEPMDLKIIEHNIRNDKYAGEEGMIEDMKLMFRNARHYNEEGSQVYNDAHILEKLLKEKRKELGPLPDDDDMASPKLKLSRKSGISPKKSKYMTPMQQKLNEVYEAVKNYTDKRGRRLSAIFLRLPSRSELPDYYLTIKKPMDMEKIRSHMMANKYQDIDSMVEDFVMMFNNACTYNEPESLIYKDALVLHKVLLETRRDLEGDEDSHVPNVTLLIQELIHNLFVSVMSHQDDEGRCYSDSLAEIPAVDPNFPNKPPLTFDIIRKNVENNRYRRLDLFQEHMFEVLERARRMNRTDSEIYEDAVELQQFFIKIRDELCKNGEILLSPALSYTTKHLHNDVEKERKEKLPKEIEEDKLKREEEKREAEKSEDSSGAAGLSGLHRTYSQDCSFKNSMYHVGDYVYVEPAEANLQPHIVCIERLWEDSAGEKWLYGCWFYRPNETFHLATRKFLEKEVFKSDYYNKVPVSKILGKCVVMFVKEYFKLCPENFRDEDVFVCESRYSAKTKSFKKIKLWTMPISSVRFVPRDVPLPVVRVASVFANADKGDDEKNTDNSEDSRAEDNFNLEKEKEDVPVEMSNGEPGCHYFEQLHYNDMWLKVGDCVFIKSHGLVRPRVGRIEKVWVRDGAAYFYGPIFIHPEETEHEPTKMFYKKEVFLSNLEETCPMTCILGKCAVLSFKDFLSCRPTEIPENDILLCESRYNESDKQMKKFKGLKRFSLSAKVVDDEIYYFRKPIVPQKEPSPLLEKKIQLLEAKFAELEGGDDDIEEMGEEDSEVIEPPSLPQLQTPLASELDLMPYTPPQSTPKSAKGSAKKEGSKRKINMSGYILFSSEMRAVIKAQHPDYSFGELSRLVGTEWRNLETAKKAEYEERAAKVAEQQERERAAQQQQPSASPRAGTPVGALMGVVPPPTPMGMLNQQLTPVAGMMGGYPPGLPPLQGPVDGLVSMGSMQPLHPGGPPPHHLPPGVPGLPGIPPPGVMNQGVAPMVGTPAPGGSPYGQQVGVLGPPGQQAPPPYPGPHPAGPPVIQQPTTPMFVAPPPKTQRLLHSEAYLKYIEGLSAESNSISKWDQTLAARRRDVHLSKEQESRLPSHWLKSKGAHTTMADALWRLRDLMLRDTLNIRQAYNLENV
T3 sequence (P51532 whole entry, canonical isoform): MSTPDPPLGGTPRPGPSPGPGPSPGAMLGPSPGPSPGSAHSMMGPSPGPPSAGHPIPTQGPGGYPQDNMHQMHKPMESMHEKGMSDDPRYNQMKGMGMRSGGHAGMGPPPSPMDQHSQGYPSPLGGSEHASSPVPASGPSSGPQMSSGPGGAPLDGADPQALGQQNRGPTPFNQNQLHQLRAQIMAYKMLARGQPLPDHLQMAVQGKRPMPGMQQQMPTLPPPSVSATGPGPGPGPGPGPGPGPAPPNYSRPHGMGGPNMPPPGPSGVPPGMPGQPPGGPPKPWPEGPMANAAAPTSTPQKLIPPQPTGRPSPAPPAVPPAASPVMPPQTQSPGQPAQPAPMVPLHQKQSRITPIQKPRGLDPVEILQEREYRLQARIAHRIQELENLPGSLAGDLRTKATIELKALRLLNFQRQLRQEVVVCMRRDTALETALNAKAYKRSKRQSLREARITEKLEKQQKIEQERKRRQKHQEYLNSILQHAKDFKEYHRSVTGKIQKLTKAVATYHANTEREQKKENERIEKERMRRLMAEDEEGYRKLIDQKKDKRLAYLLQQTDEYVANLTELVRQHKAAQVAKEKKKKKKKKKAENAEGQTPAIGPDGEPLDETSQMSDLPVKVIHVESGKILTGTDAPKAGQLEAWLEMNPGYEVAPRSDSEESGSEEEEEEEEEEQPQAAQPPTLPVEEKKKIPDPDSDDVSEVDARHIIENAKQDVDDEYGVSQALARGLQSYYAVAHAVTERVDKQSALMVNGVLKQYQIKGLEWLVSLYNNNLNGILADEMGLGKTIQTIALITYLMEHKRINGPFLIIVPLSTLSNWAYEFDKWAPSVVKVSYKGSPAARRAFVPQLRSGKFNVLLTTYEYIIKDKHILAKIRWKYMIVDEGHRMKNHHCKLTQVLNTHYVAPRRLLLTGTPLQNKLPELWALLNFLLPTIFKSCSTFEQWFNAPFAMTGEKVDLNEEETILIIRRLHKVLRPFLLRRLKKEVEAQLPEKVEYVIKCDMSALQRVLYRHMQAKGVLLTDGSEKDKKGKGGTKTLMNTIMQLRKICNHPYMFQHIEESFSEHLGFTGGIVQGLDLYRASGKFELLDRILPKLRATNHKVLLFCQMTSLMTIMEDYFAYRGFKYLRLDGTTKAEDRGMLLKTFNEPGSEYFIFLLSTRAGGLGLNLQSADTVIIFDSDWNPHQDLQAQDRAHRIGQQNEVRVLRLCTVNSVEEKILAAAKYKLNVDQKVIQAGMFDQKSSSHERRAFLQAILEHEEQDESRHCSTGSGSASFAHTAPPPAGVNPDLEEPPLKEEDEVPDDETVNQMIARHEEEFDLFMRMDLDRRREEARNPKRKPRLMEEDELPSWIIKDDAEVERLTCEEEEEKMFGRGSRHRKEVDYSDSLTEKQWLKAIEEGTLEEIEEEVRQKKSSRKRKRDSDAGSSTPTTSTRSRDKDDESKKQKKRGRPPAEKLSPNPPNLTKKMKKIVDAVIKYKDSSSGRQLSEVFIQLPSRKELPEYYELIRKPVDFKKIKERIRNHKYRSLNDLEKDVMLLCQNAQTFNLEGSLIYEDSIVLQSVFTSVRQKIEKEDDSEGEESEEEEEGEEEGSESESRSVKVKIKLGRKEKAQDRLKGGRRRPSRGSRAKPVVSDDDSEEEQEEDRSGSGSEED
T1 sequence (P51531 whole entry): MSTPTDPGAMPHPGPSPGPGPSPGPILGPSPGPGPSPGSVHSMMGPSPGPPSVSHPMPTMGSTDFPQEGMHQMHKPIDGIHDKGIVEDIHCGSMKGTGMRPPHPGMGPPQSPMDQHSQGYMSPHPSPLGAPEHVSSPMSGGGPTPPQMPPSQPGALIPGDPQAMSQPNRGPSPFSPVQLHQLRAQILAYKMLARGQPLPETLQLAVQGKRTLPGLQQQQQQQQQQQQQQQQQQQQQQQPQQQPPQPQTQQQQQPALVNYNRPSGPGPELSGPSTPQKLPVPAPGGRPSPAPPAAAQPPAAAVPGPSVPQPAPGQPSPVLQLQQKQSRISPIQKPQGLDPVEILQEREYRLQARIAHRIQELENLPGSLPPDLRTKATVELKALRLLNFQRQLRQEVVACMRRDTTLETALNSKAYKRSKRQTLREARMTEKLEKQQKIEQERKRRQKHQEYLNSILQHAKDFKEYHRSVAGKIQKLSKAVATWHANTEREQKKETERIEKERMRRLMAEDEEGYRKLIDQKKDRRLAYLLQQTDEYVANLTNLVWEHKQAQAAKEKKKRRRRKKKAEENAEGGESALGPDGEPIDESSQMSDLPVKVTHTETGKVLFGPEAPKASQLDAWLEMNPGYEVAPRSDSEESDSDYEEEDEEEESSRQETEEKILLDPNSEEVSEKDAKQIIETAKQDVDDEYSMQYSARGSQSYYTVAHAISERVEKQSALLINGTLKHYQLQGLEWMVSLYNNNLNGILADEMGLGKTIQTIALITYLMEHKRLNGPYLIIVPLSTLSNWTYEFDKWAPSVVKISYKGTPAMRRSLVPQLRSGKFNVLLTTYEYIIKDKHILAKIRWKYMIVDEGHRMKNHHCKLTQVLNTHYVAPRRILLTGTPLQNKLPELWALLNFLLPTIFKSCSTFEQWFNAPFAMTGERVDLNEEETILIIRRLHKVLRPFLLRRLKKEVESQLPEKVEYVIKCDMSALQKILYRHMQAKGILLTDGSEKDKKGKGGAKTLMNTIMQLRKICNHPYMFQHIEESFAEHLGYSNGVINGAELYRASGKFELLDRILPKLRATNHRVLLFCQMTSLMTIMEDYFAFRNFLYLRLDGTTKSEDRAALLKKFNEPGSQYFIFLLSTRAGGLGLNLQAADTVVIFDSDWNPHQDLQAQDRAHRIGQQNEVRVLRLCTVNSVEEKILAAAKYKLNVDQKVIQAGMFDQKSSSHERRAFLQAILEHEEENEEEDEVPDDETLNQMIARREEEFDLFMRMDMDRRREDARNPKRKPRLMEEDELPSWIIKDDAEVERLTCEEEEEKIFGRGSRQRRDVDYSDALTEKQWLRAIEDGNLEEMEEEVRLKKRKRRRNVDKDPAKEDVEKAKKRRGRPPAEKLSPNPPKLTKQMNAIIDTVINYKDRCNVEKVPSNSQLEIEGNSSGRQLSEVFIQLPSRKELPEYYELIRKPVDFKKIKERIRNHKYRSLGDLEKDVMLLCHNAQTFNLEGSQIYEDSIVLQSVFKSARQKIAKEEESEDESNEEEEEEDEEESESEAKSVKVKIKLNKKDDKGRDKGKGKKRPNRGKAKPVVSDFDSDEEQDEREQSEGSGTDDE

Row | ΔTm [1] | ΔTm [2] | ΔTm [3] | ΔTm [4] | ΔTm [5] | ΔTm [6] | ΔTm [7] | Compound | other results
1 | 7.8 °C | 4.8 °C | 7.8 °C | 1.7 °C | 7 °C | 1.2 °C | 4.1 °C | O=C(/C=C/N1CCc2cn[nH]c2C1)c1ccccc1O | 
2 | 5.8 °C | 3 °C | 8 °C | 1.9 °C | 5.3 °C | 1.6 °C | 4.6 °C | O=C(/C=C/N1CCc2c(ncn2Cc2ccccc2)C1)c1ccccc1O | 
3 | 4.1 °C | 2.2 °C | 5.1 °C | 1.3 °C | 3.4 °C | 1.2 °C | 3.5 °C | CN(C)c1ncnc2c1CCN(/C=C/C(=O)c1ccccc1O)C2 | 
4 | 5.5 °C | 3 °C | 5.7 °C | 1.1 °C | 4.7 °C | 0.7 °C | 2.3 °C | O=C(/C=C/N1CCCC1)c1ccccc1O | 
5 |  |  | 9.1 °C | 3.5 °C | 7.7 °C | 2.4 °C | 6.7 °C | O=C(/C=C/N1CCc2c(ncnc2NC2CC2)C1)c1ccccc1O | Kd [8]: 152 nM; Kd [9]: 49 nM; Kd [10]: 28 nM; t1/2 [11]: 20 h
6 | 5.1 °C | 2 °C | 6.6 °C | 3.3 °C | 3.8 °C | 2 °C | 5.2 °C | O=C(/C=C/N1CC2CCC(CC2)C1)c1ccccc1O | 
7 | 2.9 °C | 1.1 °C | 4.6 °C | 0.3 °C | 2.9 °C | 0.6 °C | 0.7 °C | O=C(/C=C/N1CCN(c2ncccn2)CC1)c1ccccc1O | 
8 | 8.2 °C | 3.9 °C | 6.9 °C | 1.8 °C | 6.3 °C | 1 °C | 3.2 °C | O=C(/C=C/N1CCC(c2cc[nH]n2)CC1)c1ccccc1O | 
9 | 5.4 °C | 2.4 °C | 8.3 °C | 1.1 °C | 6.1 °C | 0.4 °C | 2.5 °C | O=C(/C=C/N1CCc2c(ccnc2N[C@H]2CC[C@H](O)CC2)C1)c1ccccc1O | 
10 | 7.4 °C | 3.7 °C | 7 °C | 0.7 °C | 7.5 °C | 1.3 °C | 0.9 °C | O=C(/C=C/N1CCN(c2cccc(OCc3ccncc3)n2)CC1)c1ccccc1O | 
11 | 7.5 °C | 4.1 °C | 7.6 °C | 0.9 °C | 6.1 °C | 0.6 °C | 2.2 °C | CC(C)(C)OC(=O)N1CCN(/C=C/C(=O)c2ccccc2O)C2(CC2)C1 | 
12 | 4.8 °C | 2 °C | 4.9 °C | 0.5 °C | 3.3 °C | 0.7 °C | 2 °C | CN(C)/C=C/C(=O)c1ccccc1O | 
13 | 0.7 °C | -0.4 °C | -0.4 °C |  | 0.7 °C |  |  | C#CCNc1ccnc(N2C[C@H]3C[C@@H]2CN3/C=C/C(=O)c2cccc(OC)c2O)n1 | inhibition [15]: inactive
14 | 5.9 °C | 3.8 °C | 8 °C | 1.5 °C | 5.8 °C | 1.2 °C | 3.8 °C | CC(C)(C)c1nc2c(n1CC1CC1)CCN(/C=C/C(=O)c1ccccc1O)C2 | 
15 | 0.7 °C | -0.4 °C | 0.4 °C | 0 °C | 0.7 °C | 0.3 °C | 0.1 °C | COc1cccc(C(=O)/C=C/N2CCCC2)c1O | 

Row | Compound | ΔTm [1] | ΔTm [2] | ΔTm [3] | ΔTm [4] | ΔTm [5] | ΔTm [6] | ΔTm [7] | other results
16 | O=C(/C=C/N1[C@H]2CC[C@@H]1c1ncnc(NC3CC3)c1C2)c1ccccc1O | 8.5 °C |  | 9.3 °C | 6.4 °C | 7.4 °C | 2.1 °C | 5.9 °C | inhibition [12]: Active; Activity [13]: inactive; Activity [14]: Non-toxic; inhibition [15]: Active; inhibition [16]: Active; Activity [17]: inactive; inhibition [18]: Active; inhibition [19]: inactive; Activity [20]: 50%; Activity [21]: Non-toxic; Activity [22]: 50%; Kd [23]: 37.3 nM; inhibition [24]: Dose-dependent effect
17 | O=C(/C=C/N1C[C@H]2C[C@@H]1CN2c1ccccn1)c1ccccc1O | 8.2 °C | 5 °C |  |  |  |  |  | inhibition [12]: Active; inhibition [25]: Active; Activity [13]: inactive; Activity [14]: Non-toxic; remaining at 168 h [26]: > 90%; Activity [17]: inactive; Activity [20]: 50%; Activity [21]: Non-toxic; t1/2 [11]: > 250 h; Activity [22]: 50%; inhibition [27]: Active; inhibition [28]: Active
